Published values pooled from the literature.
Protocols differ between the studies behind these lines.
Read-out: enzyme activity
ABL1: Tyrosine-protein kinase ABL1 (ABL1, Homo sapiens, UniProt P00519)
ABL1 Q252H: Tyrosine-protein kinase ABL1 (ABL1, Homo sapiens, UniProt P00519, Q252H)

CC(C)(O)[C@H]1CC[C@H](Nc2ccc3ncc(-c4cccc(C(F)(F)F)c4)n3n2)CC1
remaining activity (ABL1; inhibitor; 1 µM): 69.8%

Cc1[nH]c(/C=C2\C(=O)Nc3ccc(F)cc32)c(C)c1C(=O)N[C@H]1CCN(C(=O)N(C)C)C1
remaining activity (ABL1; inhibitor; 0.1 µM): 104%

CCCOc1ccc(OC)c(F)c1C(=O)c1ccc(C(=O)N[C@@H]2CNC[C@H]2NC(=O)c2ccc3[nH]ncc3c2)cc1
remaining activity (ABL1 Q252H; inhibitor; 10 µM): 76%

Cc1ccc(NC(=O)c2ccc(C)c(C(F)(F)F)c2)cc1C#Cc1nn(C2CCC(O)CC2)c2ncnc(N)c12 (centres unmarked)
remaining activity (ABL1 Q252H; 10 µM): 2%

Cc1cnc(NC2CCOCC2)nc1-n1cnc(C(=O)NC(CN)c2cc(F)cc(Cl)c2)c1 (centres unmarked)
remaining activity (ABL1 Q252H; inhibitor; radiometric; 1 µM): 91%

COc1cc(Nc2cnc(C#N)c(O[C@H](C)CN(C)C)n2)ncc1-c1cnn(C)c1
remaining activity (ABL1; inhibitor; radiometric; 10 µM): 58%

Cc1sc(C(=O)NC2COC2)cc1-n1cc(NC(=O)Nc2c(F)cccc2Cl)cn1
remaining activity (ABL1; inhibitor; 10 µM): 102%

CC(C)(C)c1nc2c(s1)c1nc(N)ncc1c1ccc(NS(=O)(=O)c3c(F)cccc3F)c(F)c12
remaining activity (ABL1; inhibitor; radiometric; 1 µM): 93%
